Consider four compounds from PMC10795791 (Journal of Enzyme Inhibition and Medicinal Chemistry, 2024).

Data set [1] has as its system liver cancer cell line (HepG-2). Description: MTT anticancer activity, HepG-2. Conditions: Homo sapiens, HepG2, 72 h, read-out: HepG-2 IC50. Format: cell-based. In a few lines:
(§1)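 ATCC-sourced cancer cell lines were used: HepG-2 liver, NFS-60 myeloid leukaemia and PC-3 prostate. Cells were incubated with test compound for 72 h, viability was measured by MTT, and IC50 was derived. Doxorubicin served as reference drug. Results are mean ± SEM; significance was by Tukey post hoc ANOVA.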

Data set [2] relates to colon cancer cells (Caco-2). Description: MTT anticancer activity, Caco-2. The class given is cell-based, human. Conditions: Homo sapiens, Caco-2, 72 h, read-out: Caco-2 IC50. In a few lines:
(§2)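 ATCC-sourced Caco-2 colon cancer cells were exposed to test compound for 72 h. Viability was read by microculture MTT, with doxorubicin as reference, and IC50 was derived. Normal human lung fibroblasts (Wi-38) were run in the same 72 h MTT format to obtain IC50 and EC100 for selectivity. Results are mean ± SEM.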

Data set [3] deals with prostate cancer cell line (PC-3). Description: MTT anticancer activity, PC-3. The class given is cell-based. Conditions: Homo sapiens, 72 h, read-out: PC-3 IC50. In a few lines:
as §1

In data set [4] the test system is myeloid leukaemia cell line (NFS-60). Description: MTT anticancer activity, NFS-60. The class given is cell-based. Conditions: NFS-60, 72 h, read-out: NFS-60 IC50. In a few lines:
as §1

The target of data set [5] is T1, PIM-1 kinase (Homo sapiens, UniProt P11309). Description: In vitro PIM-1 kinase inhibition. Format: biochemical. Conditions: from pIC50 and molecular size.
T1 sequence (P11309 whole entry): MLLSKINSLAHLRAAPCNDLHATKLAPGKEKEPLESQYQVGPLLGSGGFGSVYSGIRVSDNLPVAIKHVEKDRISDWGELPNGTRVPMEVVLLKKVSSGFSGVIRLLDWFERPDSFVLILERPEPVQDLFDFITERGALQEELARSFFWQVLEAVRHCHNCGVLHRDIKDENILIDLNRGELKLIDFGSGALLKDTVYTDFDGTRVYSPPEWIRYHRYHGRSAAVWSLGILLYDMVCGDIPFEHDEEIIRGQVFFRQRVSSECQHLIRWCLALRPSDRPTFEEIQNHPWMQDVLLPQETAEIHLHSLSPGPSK
In data set [6] the target is T1, PIM-1 kinase. Format: biochemical. Conditions: Lineweaver-Burk double-reciprocal plot; for mode of PIM-1 kinase inhibition: in the presence of ATP; for Km change / Vmax change: versus control.
Data set [7] in a line: MTT anticancer activity, Caco-2. Format: cell-based, human. Conditions: human, Caco-2, Caco-2 SI (selectivity index), Wi-38 EC50 divided by Caco-2 IC50. In a few lines: as §2

As for `CCOc1nc(-c2cccc(O)c2)cc(-c2cc3cc(Cl)ccc3nc2N2CCOCC2)c1C#N` [Compound 4b, 4-(6-Chloro-2-morpholin-4-yl-quinolin-3-yl)-2-ethoxy-6-(3-hydroxyphenyl)pyridine-3-carbonitrile], the half-maximal inhibitory concentration (IC50) – broadly, the concentration that gives 50% inhibition – in data set [1] was 59 nM.

On to `CCOc1nc(-c2cccc(O)c2)cc(-c2cc3cc(OC)ccc3nc2N2CCOCC2)c1C#N` [Compound 4c, 2-Ethoxy-6-(3-hydroxyphenyl)-4-(6-methoxy-2-morpholin-4-yl-quinolin-3-yl)pyridine-3-carbonitrile], for which the IC50 in data set [1] turned out to be 13.2 nM; in data set [2], 7 nM; in data set [3], 5 nM; in data set [4], 6 nM. Further, on PIM-1 kinase [5], the “LE (ligand efficiency), PIM-1 kinase” value was about 0.3. Moreover, the “mode of PIM-1 kinase inhibition” value at PIM-1 kinase [6] was “both ATP competitive and non-competitive inhibitors”. On PIM-1 kinase [6], the Km change entry was “increase”. Also, the Vmax change result on PIM-1 kinase [6] is on record as “reduced”.

For `CCCOc1nc(-c2cccc(O)c2)cc(-c2cc3cc(OC)ccc3nc2N2CCOCC2)c1C#N` [Compound 4f, 6-(3-Hydroxyphenyl)-4-(6-methoxy-2-morpholin-4-yl-quinolin-3-yl)-2-propoxypyridine-3-carbonitrile], the IC50 in data set [1] was 16.4 nM. Further, in data set [7], the selectivity ratio at 72 h was at least 1.6. Moreover, on PIM-1 kinase [5], the “LE (ligand efficiency), PIM-1 kinase” value is about 0.3. Moreover, on PIM-1 kinase [6], the “mode of PIM-1 kinase inhibition” value is “both ATP competitive and non-competitive inhibitors”; the Km change result is recorded as “increase”; the Vmax change result is recorded as “reduced”.

Turning to `Nc1n[nH]c2nc(-c3cccc(O)c3)cc(-c3cc4ccccc4nc3N3CCOCC3)c12` [Compound 6a, 3-(3-Amino-4-(2-morpholin-4-yl-quinolin-3-yl)-1H-pyrazolo[3,4-b]pyridin-6-yl)phenol], the IC50 in data set [1] stood at 66.7 nM.
